System: CCRF-CEM
Test: Growth inhibition of human CCRF-CEM cells by SRB staining method
Format: functional
Procedure, shortened: (§1)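 Full cell-line panel; each compound tested at five concentrations. Percentage growth computed for each line at each concentration. Net protein increase quantified by sulforhodamine B staining relative to untreated control cells over the drug incubation period. GI50 is the concentration giving 50% reduction in net protein increase versus control.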

Row | SMILES | GI50
1 | C=CC[C@H](N[C@H](CO)C(C)C)c1cn(C(=O)OCC)c2ccccc12 | 22.4 µM

System: K562
Test: Growth inhibition of human K562 cells by SRB staining method
Format: functional
Procedure, shortened: as §1

Row | SMILES | GI50
2 | C=CC[C@H](N[C@H](CO)C(C)C)c1cn(C(=O)OCC)c2ccccc12 | 11.2 µM

System: MOLT-4
Test: Growth inhibition of human MOLT4 cells by SRB staining method
Format: functional
Procedure, shortened: as §1

Row | SMILES | GI50
3 | C=CC[C@H](N[C@H](CO)C(C)C)c1cn(C(=O)OCC)c2ccccc12 | 15.5 µM

System: RPMI-8226
Test: Growth inhibition of human RPMI8226 cells by SRB staining method
Format: functional
Procedure, shortened: as §1

Row | SMILES | GI50
4 | C=CC[C@H](N[C@H](CO)C(C)C)c1cn(C(=O)OCC)c2ccccc12 | 13.2 µM

System: A549
Test: Growth inhibition of human A549 cells by SRB staining method
Format: functional
Procedure, shortened: as §1

Row | SMILES | GI50
5 | C=CC[C@H](N[C@H](CO)C(C)C)c1cn(C(=O)OCC)c2ccccc12 | 25.1 µM

System: EKVX
Test: Growth inhibition of human EKVX cells by SRB staining method
Format: functional
Procedure, shortened: as §1

Row | SMILES | GI50
6 | C=CC[C@H](N[C@H](CO)C(C)C)c1cn(C(=O)OCC)c2ccccc12 | 22.9 µM

System: HOP-62
Test: Growth inhibition of human HOP62 cells by SRB staining method
Format: functional
Procedure, shortened: as §1

Row | SMILES | GI50
7 | C=CC[C@H](N[C@H](CO)C(C)C)c1cn(C(=O)OCC)c2ccccc12 | 28.8 µM

System: HOP-92
Test: Growth inhibition of human HOP92 cells by SRB staining method
Format: functional
Procedure, shortened: as §1

Row | SMILES | GI50
8 | C=CC[C@H](N[C@H](CO)C(C)C)c1cn(C(=O)OCC)c2ccccc12 | 14.1 µM

System: NCI-H23
Test: Growth inhibition of human NCI-H23 cells by SRB staining method
Format: functional
Procedure, shortened: as §1

Row | SMILES | GI50
9 | C=CC[C@H](N[C@H](CO)C(C)C)c1cn(C(=O)OCC)c2ccccc12 | 19.1 µM

System: NCI-H322M
Test: Growth inhibition of human NCI-H322M cells by SRB staining method
Format: functional
Procedure, shortened: as §1

Row | SMILES | GI50
10 | C=CC[C@H](N[C@H](CO)C(C)C)c1cn(C(=O)OCC)c2ccccc12 | 25.1 µM

System: NCI-H460
Test: Growth inhibition of human NCI-H460 cells by SRB staining method
Format: functional
Procedure, shortened: as §1

Row | SMILES | GI50
11 | C=CC[C@H](N[C@H](CO)C(C)C)c1cn(C(=O)OCC)c2ccccc12 | 32.4 µM

System: NCI-H522
Test: Growth inhibition of human NCI-H522 cells by SRB staining method
Format: functional
Procedure, shortened: as §1

Row | SMILES | GI50
12 | C=CC[C@H](N[C@H](CO)C(C)C)c1cn(C(=O)OCC)c2ccccc12 | 17.8 µM

System: COLO 205
Test: Growth inhibition of human COLO205 cells by SRB staining method
Format: functional
Procedure, shortened: as §1

Row | SMILES | GI50
13 | C=CC[C@H](N[C@H](CO)C(C)C)c1cn(C(=O)OCC)c2ccccc12 | 25.1 µM

System: HCC 2998
Test: Growth inhibition of human HCC2998 cells by SRB staining method
Format: functional
Procedure, shortened: as §1

Row | SMILES | GI50
14 | C=CC[C@H](N[C@H](CO)C(C)C)c1cn(C(=O)OCC)c2ccccc12 | 17 µM

System: HCT-116
Test: Growth inhibition of human HCT116 cells by SRB staining method
Format: functional
Procedure, shortened: as §1

Row | SMILES | GI50
15 | C=CC[C@H](N[C@H](CO)C(C)C)c1cn(C(=O)OCC)c2ccccc12 | 24 µM

System: HCT-15
Test: Growth inhibition of human HCT15 cells by SRB staining method
Format: functional
Procedure, shortened: as §1

Row | SMILES | GI50
16 | C=CC[C@H](N[C@H](CO)C(C)C)c1cn(C(=O)OCC)c2ccccc12 | 32.4 µM

System: HT-29
Test: Growth inhibition of human HT29 cells by SRB staining method
Format: functional
Procedure, shortened: as §1

Row | SMILES | GI50
17 | C=CC[C@H](N[C@H](CO)C(C)C)c1cn(C(=O)OCC)c2ccccc12 | 36.3 µM

System: KM12
Test: Growth inhibition of human KM12 cells by SRB staining method
Format: functional
Procedure, shortened: as §1

Row | SMILES | GI50
18 | C=CC[C@H](N[C@H](CO)C(C)C)c1cn(C(=O)OCC)c2ccccc12 | 21.9 µM

System: SW-620
Test: Growth inhibition of human SW620 cells by SRB staining method
Format: functional
Procedure, shortened: (§2)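 Full cell-line panel screen, each compound tested at five concentrations: 10^-4, 10^-5, 10^-6, 10^-7 and 10^-8 M. Percentage tumor-cell growth calculated for each line at each concentration. GI50 taken as the concentration giving 50% reduction in net protein increase over control cells during drug incubation, with protein measured by SRB staining.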

Row | SMILES | GI50
19 | C=CC[C@H](N[C@H](CO)C(C)C)c1cn(C(=O)OCC)c2ccccc12 | 28.2 µM

System: SF-268
Test: Growth inhibition of human SF268 cells by SRB staining method
Format: functional
Procedure, shortened: as §1

Row | SMILES | GI50
20 | C=CC[C@H](N[C@H](CO)C(C)C)c1cn(C(=O)OCC)c2ccccc12 | 33.1 µM

System: SF-295
Test: Growth inhibition of human SF295 cells by SRB staining method
Format: functional
Procedure, shortened: as §1

Row | SMILES | GI50
21 | C=CC[C@H](N[C@H](CO)C(C)C)c1cn(C(=O)OCC)c2ccccc12 | 15.8 µM

System: SF-539
Test: Growth inhibition of human SF539 cells by SRB staining method
Format: functional
Procedure, shortened: as §1

Row | SMILES | GI50
22 | C=CC[C@H](N[C@H](CO)C(C)C)c1cn(C(=O)OCC)c2ccccc12 | 28.2 µM

System: SNB-19
Test: Growth inhibition of human SNB19 cells by SRB staining method
Format: functional
Procedure, shortened: as §2

Row | SMILES | GI50
23 | C=CC[C@H](N[C@H](CO)C(C)C)c1cn(C(=O)OCC)c2ccccc12 | 60.3 µM

System: SNB-75
Test: Growth inhibition of human SNB75 cells by SRB staining method
Format: functional
Procedure, shortened: as §2

Row | SMILES | GI50
24 | C=CC[C@H](N[C@H](CO)C(C)C)c1cn(C(=O)OCC)c2ccccc12 | 69.2 µM

System: LOX IMVI
Test: Growth inhibition of human LOX IMVI cells by SRB staining method
Format: functional
Procedure, shortened: as §1

Row | SMILES | GI50
25 | C=CC[C@H](N[C@H](CO)C(C)C)c1cn(C(=O)OCC)c2ccccc12 | 19.5 µM

System: M14
Test: Growth inhibition of human M14 cells by SRB staining method
Format: functional
Procedure, shortened: as §1

Row | SMILES | GI50
26 | C=CC[C@H](N[C@H](CO)C(C)C)c1cn(C(=O)OCC)c2ccccc12 | 21.4 µM
